The subject of assay [1] is Tobacco mosaic virus. Nature of the assay: Antiviral activity against Tobacco mosaic virus (TMV) pre-treated with 250 ug/mL compound for 30 min followed by inoculation on left side of Nicotiana tabacum leaves assessed as virus inactivation effect measured 3 to 4 days post viral infection. Format: functional. The essentials: (§1)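 Purified TMV is mixed with an equal volume of compound solution for 30 min. The mixture is rub-inoculated on the left half of N. tabacum leaves, and a solvent–virus mixture on the right half serves as control. Local lesions are recorded 3-4 days after inoculation. Inhibition % = (control − treated average lesions)/control × 100. Three repetitions. EC50 is derived from tests at several concentrations.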

Assay [2] has as its system Tobacco mosaic virus. Put plainly: Antiviral activity against Tobacco mosaic virus (TMV) pre-treated with 30.7 ug/mL compound for 30 min followed by inoculation on left side of Nicotiana tabacum leaves assessed as virus inactivation effect measured 3 to 4 days post viral infection. Format: functional. The essentials: as §1
For assay [3], the system named is Tobacco mosaic virus. Put plainly: Antiviral activity against Tobacco mosaic virus (TMV) inoculated on 500 ug/mL compound smeared Nicotiana tabacum leaves assessed as protective effect against viral infection measured 3 to 4 days post viral infection. In kind it is functional. The essentials:
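Half-leaf assay on same-age N. tabacum leaves. The compound solution is applied to the left half and solvent to the right half as control. After 12 h, leaves dusted with silicon carbide are brush-inoculated with purified TMV (6 × 10^-3 mg/mL) and then rinsed with water. Local lesions are counted 3-4 days later. Inhibition % = (control lesions − treated lesions)/control lesions × 100. Three repetitions.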

The subject of assay [4] is Tobacco mosaic virus. Nature of the assay: Antiviral activity against Tobacco mosaic virus (TMV) inoculated on whole Nicotiana tabacum leaves followed by smearing with 500 ug/mL compound solution on left side of leaves assessed as viral infection curative effect measured 3 to 4 days post viral infection. Format: functional. The essentials: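 Whole same-age N. tabacum leaves are brush-inoculated with purified TMV (6 × 10^-3 mg/mL), washed with water and dried. The compound solution is then applied to the left half and solvent to the right half as control. Local lesions are counted 3-4 days after inoculation. Inhibition % is calculated from average lesion counts, control versus treated. Three repetitions.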

Assay [5] concerns Tobacco mosaic virus. Put plainly: Antiviral activity against Tobacco mosaic virus (TMV) pre-treated with 500 ug/mL compound for 30 min followed by inoculation on left side of Nicotiana tabacum leaves assessed as virus inactivation effect measured 3 to 4 days post viral infection. In kind it is functional. The essentials: as §1
In assay [6] the test system is Tobacco mosaic virus. Nature of the assay: Antiviral activity against Tobacco mosaic virus (TMV) pre-treated with compound for 30 min followed by inoculation on left side of Nicotiana tabacum leaves assessed as virus inactivation effect measured 3 to 4 days post viral infection. Format: functional, organism-based. The essentials: as §1
In assay [7] the test system is Tobacco mosaic virus. Nature of the assay: Antiviral activity against Tobacco mosaic virus (TMV) pre-treated with 125 ug/mL compound for 30 min followed by inoculation on left side of Nicotiana tabacum leaves assessed as virus inactivation effect measured 3 to 4 days post viral infection. In kind it is functional. The essentials:
as §1

The test system of assay [8] is Tobacco mosaic virus. Put plainly: Antiviral activity against Tobacco mosaic virus (TMV) pre-treated with 62.5 ug/mL compound for 30 min followed by inoculation on left side of Nicotiana tabacum leaves assessed as virus inactivation effect measured 3 to 4 days post viral infection. In kind it is functional. The essentials:
as §1

For 25 compounds, Activity and EC50 results are on record in ChEMBL document CHEMBL3045617, “Synthesis and antiviral activities of cyanoacrylate derivatives containing an alpha-aminophosphonate moiety” (J Agric Food Chem, 2008).

≈ marks a conversion by molar mass, not a printed value.

For `CCOP(=O)(OCC)C(N/C(SC)=C(/C#N)C(N)=O)c1ccccc1F` (stereo not given), the Activity with Tobacco mosaic virus [1] is given as 49%; in the assay on Tobacco mosaic virus [2], 26.9%; in the assay with Tobacco mosaic virus [3], 42.8%; in the assay with Tobacco mosaic virus [4], 25.4%; with Tobacco mosaic virus [5], 70.7%; in the assay with Tobacco mosaic virus [7] it was 46.2%. The Activity with Tobacco mosaic virus [8] was 35.8%. The concentration giving a half-maximal response (EC50) – broadly, the concentration giving half of the maximal effect – with Tobacco mosaic virus [6] came to 151 µg/mL (≈ 376 µM).

For `CCOP(=O)(OCC)C(N/C(SC)=C(/C#N)C(=O)NCc1ccccc1)c1ccccc1` (stereo not given), the Activity amounted to 55.1% in the assay on Tobacco mosaic virus [3], 55% with Tobacco mosaic virus [4] and 51.9% in the assay on Tobacco mosaic virus [5].

On to `CCCOP(=O)(OCCC)C(N/C(SC)=C(/C#N)C(=O)NCc1ccccc1)c1ccccc1` (stereo not given), for which the Activity was 42.4% in the assay with Tobacco mosaic virus [3], 53.8% in the assay with Tobacco mosaic virus [4] and 50% with Tobacco mosaic virus [5].

Take `CS/C(NC(c1ccccc1)P(=O)(OC(C)C)OC(C)C)=C(\C#N)C(=O)NCc1ccccc1` (stereo not given): the Activity in the assay on Tobacco mosaic virus [3] was determined as 39%; with Tobacco mosaic virus [4] it was 52.9%; with Tobacco mosaic virus [5], 51.5%.

For the compound `CCCCOP(=O)(OCCCC)C(N/C(SC)=C(/C#N)C(=O)NCc1ccccc1)c1ccccc1` (stereo not given), the Activity in the assay on Tobacco mosaic virus [3] was 45%; with Tobacco mosaic virus [4], 28.4%; in the assay on Tobacco mosaic virus [5] it was 11%.

As for `CCOP(=O)(OCC)C(N/C(SC)=C(/C#N)C(=O)NCc1ccccc1)c1ccccc1F` (stereo not given), the Activity in the assay with Tobacco mosaic virus [1] is recorded as 58.9%; in the assay on Tobacco mosaic virus [2], 29%; in the assay with Tobacco mosaic virus [3] it was 47.7%; with Tobacco mosaic virus [4] it was 49.9%; in the assay on Tobacco mosaic virus [5] it was 73.4%; with Tobacco mosaic virus [7] it was 48.9%. For the same compound, the Activity in the assay on Tobacco mosaic virus [8] is given as 41.2%. Further, the EC50 with Tobacco mosaic virus [6] is 128 µg/mL (≈ 260 µM).

As to `CCOP(=O)(OCC)C(N/C(SC)=C(/C#N)C(=O)OC)c1ccccc1` (stereo not given), the Activity with Tobacco mosaic virus [3] is recorded as 29.6%; in the assay with Tobacco mosaic virus [4], 56.7%; in the assay on Tobacco mosaic virus [5], 64.1%.

As for `CCCOP(=O)(OCCC)C(N/C(SC)=C(/C#N)C(=O)OC)c1ccccc1` (stereo not given), the Activity in the assay with Tobacco mosaic virus [3] is on record as 44.4%; in the assay on Tobacco mosaic virus [4], 37.7%; in the assay with Tobacco mosaic virus [5], 47.1%.

With `COC(=O)/C(C#N)=C(\NC(c1ccccc1)P(=O)(OC(C)C)OC(C)C)SC` (stereo not given), the Activity with Tobacco mosaic virus [3] is given as 40.8%; in the assay on Tobacco mosaic virus [4] it was 43.3%; in the assay with Tobacco mosaic virus [5], 45.7%.

Take `CCCCOP(=O)(OCCCC)C(N/C(SC)=C(/C#N)C(=O)OC)c1ccccc1` (stereo not given): the Activity stood at 70.2% in the assay on Tobacco mosaic virus [1]; 37.6% in the assay with Tobacco mosaic virus [2]; 55.9% in the assay on Tobacco mosaic virus [3]; 60.2% in the assay with Tobacco mosaic virus [4]; 92.8% with Tobacco mosaic virus [5]; 66.9% in the assay with Tobacco mosaic virus [7]. Besides, the Activity in the assay on Tobacco mosaic virus [8] is on record as 53.7%. Further, the half-maximal effective concentration (EC50) in the assay with Tobacco mosaic virus [6] was 55.5 µg/mL (≈ 122 µM).

Regarding `CCOP(=O)(OCC)C(N/C(SC)=C(/C#N)C(=O)OC)c1ccccc1F` (stereo not given), the Activity in the assay on Tobacco mosaic virus [1] is given as 69.7%; with Tobacco mosaic virus [2], 40.8%; in the assay with Tobacco mosaic virus [3], 44%; in the assay with Tobacco mosaic virus [4], 58.4%; in the assay with Tobacco mosaic virus [5] it was 92.1%; in the assay on Tobacco mosaic virus [7], 60.6%. The Activity with Tobacco mosaic virus [8] amounted to 52.5%. In addition, in the assay on Tobacco mosaic virus [6], the concentration for a half-maximal effect (EC50) turned out to be 55.3 µg/mL (≈ 133 µM).

For `CCCOP(=O)(OCCC)C(N/C(SC)=C(/C#N)C(=O)OCC)c1ccccc1` (stereo not given), the Activity came out at 50.1% in the assay with Tobacco mosaic virus [1]; 20.9% in the assay with Tobacco mosaic virus [2]; 41.6% in the assay with Tobacco mosaic virus [3]; 50.5% in the assay on Tobacco mosaic virus [4]; 71% in the assay on Tobacco mosaic virus [5]; 47.9% with Tobacco mosaic virus [7]. For the same compound, the Activity in the assay on Tobacco mosaic virus [8] worked out at 33.1%. In the assay with Tobacco mosaic virus [6], the EC50 is 159 µg/mL (≈ 361 µM).

`CCOC(=O)/C(C#N)=C(\NC(c1ccccc1)P(=O)(OC(C)C)OC(C)C)SC` (stereo not given): the Activity is on record as 37.6% in the assay on Tobacco mosaic virus [3], 42.8% in the assay with Tobacco mosaic virus [4] and 37.8% in the assay on Tobacco mosaic virus [5].

Consider `CCCCOP(=O)(OCCCC)C(N/C(SC)=C(/C#N)C(=O)OCC)c1ccccc1` (stereo not given), for which the Activity in the assay with Tobacco mosaic virus [1] is 65.7%; in the assay on Tobacco mosaic virus [2], 42.6%; with Tobacco mosaic virus [3], 56.5%; with Tobacco mosaic virus [4], 55.8%; with Tobacco mosaic virus [5], 84%; in the assay with Tobacco mosaic virus [7] it was 51.6%. In addition, the Activity with Tobacco mosaic virus [8] turned out to be 48.5%. Further, the EC50 with Tobacco mosaic virus [6] turned out to be 62.6 µg/mL (≈ 134 µM).

Turning to `CCOC(=O)/C(C#N)=C(\NC(c1ccccc1F)P(=O)(OCC)OCC)SC` (stereo not given), the Activity with Tobacco mosaic virus [1] is reported as 64.1%; in the assay on Tobacco mosaic virus [2], 30.7%; in the assay on Tobacco mosaic virus [3], 48.3%; in the assay on Tobacco mosaic virus [4], 50.7%; in the assay on Tobacco mosaic virus [5] it was 74.1%; in the assay on Tobacco mosaic virus [7], 50.1%. Also, in the assay with Tobacco mosaic virus [8], the Activity is reported as 39.1%. For the same compound, in the assay on Tobacco mosaic virus [6], the EC50 was found to be 118 µg/mL (≈ 275 µM).

As to `CCOCCOC(=O)/C(C#N)=C(\NC(c1ccccc1)P(=O)(OCC)OCC)SC` (stereo not given), the Activity is listed as 41.2% in the assay on Tobacco mosaic virus [3], 55.2% in the assay on Tobacco mosaic virus [4] and 46.8% with Tobacco mosaic virus [5].

As for `CCCOP(=O)(OCCC)C(N/C(SC)=C(/C#N)C(=O)OCCOCC)c1ccccc1` (stereo not given), the Activity came out at 43.1% with Tobacco mosaic virus [3], 43.2% with Tobacco mosaic virus [4] and 51.5% in the assay with Tobacco mosaic virus [5].

For `CCOCCOC(=O)/C(C#N)=C(\NC(c1ccccc1)P(=O)(OC(C)C)OC(C)C)SC` (stereo not given), the Activity with Tobacco mosaic virus [3] was 38.4%; in the assay on Tobacco mosaic virus [4], 35.1%; in the assay with Tobacco mosaic virus [5], 55.9%.

Take `CCCCOP(=O)(OCCCC)C(N/C(SC)=C(/C#N)C(=O)OCCOCC)c1ccccc1` (stereo not given): the Activity with Tobacco mosaic virus [1] amounted to 62%; in the assay with Tobacco mosaic virus [2], 27.8%; in the assay with Tobacco mosaic virus [3], 44.4%; with Tobacco mosaic virus [4], 51.8%; in the assay on Tobacco mosaic virus [5], 80.6%; with Tobacco mosaic virus [7], 53.8%. For the same compound, the Activity in the assay on Tobacco mosaic virus [8] came out at 42.8%. Moreover, the concentration giving a half-maximal response (EC50) with Tobacco mosaic virus [6] turned out to be 87.9 µg/mL (≈ 171 µM).

Regarding `CCOCCOC(=O)/C(C#N)=C(\NC(c1ccccc1F)P(=O)(OCC)OCC)SC` (stereo not given), the Activity worked out at 48.8% with Tobacco mosaic virus [1]; 20.8% in the assay with Tobacco mosaic virus [2]; 48.3% in the assay with Tobacco mosaic virus [3]; 52.7% with Tobacco mosaic virus [4]; 70% in the assay with Tobacco mosaic virus [5]; 44.2% with Tobacco mosaic virus [7]. For the same compound, the Activity with Tobacco mosaic virus [8] came to 34.4%. Moreover, the EC50 in the assay with Tobacco mosaic virus [6] turned out to be 167 µg/mL (≈ 353 µM).

As to `CCOP(=O)(OCC)C(N/C(SC)=C(/C#N)C(N)=O)c1ccccc1` (stereo not given), the Activity stood at 55.6% with Tobacco mosaic virus [3], 54.4% with Tobacco mosaic virus [4] and 60.8% with Tobacco mosaic virus [5].

Take `CCCOP(=O)(OCCC)C(N/C(SC)=C(/C#N)C(N)=O)c1ccccc1` (stereo not given): the results for the Activity with Tobacco mosaic virus [3], in the assay with Tobacco mosaic virus [4] and in the assay on Tobacco mosaic virus [5] were 45.8%, 53.9% and 63%, respectively.

In the case of `CS/C(NC(c1ccccc1)P(=O)(OC(C)C)OC(C)C)=C(\C#N)C(N)=O` (stereo not given), the Activity in the assay on Tobacco mosaic virus [3] is reported as 54.4%; with Tobacco mosaic virus [4], 28.8%; with Tobacco mosaic virus [5], 5.7%.

With `CCCCOP(=O)(OCCCC)C(N/C(SC)=C(/C#N)C(N)=O)c1ccccc1` (stereo not given), the Activity in the assay with Tobacco mosaic virus [3] was 40.2%; in the assay on Tobacco mosaic virus [4], 25.4%; with Tobacco mosaic virus [5], 9.6%.

On to `CNCC(=O)N[C@@H](CO)C(=O)N[C@H]1[C@H](O)[C@@H](O)[C@H](n2ccc(N)nc2=O)O[C@@H]1C(N)=O` [NINGNANMYCIN], for which the Activity with Tobacco mosaic virus [1] was determined as 80%; in the assay on Tobacco mosaic virus [2], 42.1%; in the assay on Tobacco mosaic virus [3], 59.9%; in the assay on Tobacco mosaic virus [4], 55.8%; in the assay on Tobacco mosaic virus [5], 99.5%; in the assay on Tobacco mosaic virus [7], 70%. Besides, in the assay on Tobacco mosaic virus [8], the Activity is reported as 60.1%. Moreover, the EC50 with Tobacco mosaic virus [6] stood at 50.9 µg/mL (≈ 115 µM).
